Like-named read-outs stand apart in the source and are kept apart here.
Columns and labels:
BCL6 reporter = BCL6 reporter assay in KARPAS422 cells; type: cell-based, human; settings: read-out: EC50 of BCL6 reporter activation, 8 h
How it was run: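 KARPAS422 cells were lentivirally transduced with the BCL6 reporter construct and selected. They were then treated with test compound for 8 h, washed in 2.5% FBS/PBS, stained with 7-AAD (1:250 v/v) for live/dead and analysed by flow cytometry. A GFP-positive gate was set from non-transduced cells. The FITC histogram area past threshold, over live cells, was normalized to DMSO.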

BRD4(BD1) = BRD4(BD1) (Homo sapiens, UniProt O60885); assay: ITC binary titration, TCIP1 and BRD4; type: binding; settings: read-out: Kd of BRD4-TCIP1 (binary)
KARPAS422 cells [1] = assay: Cell cycle and TUNEL analysis; type: cell-based, human; settings: cell-cycle analysis with TUNEL; 100 nM, 24 h
[2] = tested on: BRD4 / Pol II / H3K27ac chromatin occupancy; assay: ChIP-seq; type: cell-based, human
How it was run: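 KARPAS422 cells (30 million) received test compound or DMSO, then were crosslinked with 1% formaldehyde for 12 min and quenched with 0.125 M glycine. Nuclei were prepared and immunoprecipitated overnight at 4 °C. Chromatin input was 50 µg for Pol II Ser2/Ser5 phos and 25 µg for H3K27ac, with Drosophila spike-in. Differential peaks: Wald test, Benjamini–Hochberg, padj ≤ 0.05, |log2| ≥ 0.5.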

[3] = tested on: KARPAS422 cells gene expression; assay: RNA sequencing in KARPAS422 cells; type: cell-based, human
KARPAS422 cells [4] = assay: Annexin V apoptosis assay; type: cell-based, human
How it was run: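 KARPAS422 cells (500,000, plated at 1 M ml−1) were exposed to test compound for the stated times and doses, then harvested on ice and washed twice. They were stained with 7-AAD plus FITC-annexin V for 15 min at room temperature and read immediately by flow cytometry. Gates came from single-stain and no-stain controls. Kinetics used 2–6 biological replicates, mean ± s.d.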

OCILY19 cells = assay: Cell viability of OCILY19 cells; type: cell-based, human; settings: OCILY19, no detectable BCL6
[5] = target: BRD4(BD1)-TCIP1-BCL6(BTB) ternary complex (Homo sapiens, UniProt O60885+P41182, C67R/C84N/C8Q); assay: Biolayer interferometry of ternary complex; type: binding
How it was run: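 Biolayer interferometry used biotinylated BCL6(BTB)-AviTag (100 nM) loaded on streptavidin tips. Wells held tag-cleaved BRD4(BD1) (50 µM, excess) with test compound titrated from 5.5 nM to 12 µM, at 25 °C. Steps were 300 s association, 300 s dissociation and 30 s baseline. Off-rate came from dissociation curves at 7–8 doses, n = 3 independent replicates, mean ± s.d.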

[6] = tested on: primary human tonsillar lymphocytes; assay: Cell viability of primary human tonsillar lymphocytes; type: cell-based; settings: read-out: EC50 of cell viability, 72 h
[7] = tested on: MYC, p21, FOXO3, BCL6, BRD4 protein levels; assay: Western blots of target proteins in DLBCL cells; type: cell-based, human
How it was run: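 Cells plated at 1 M ml−1 were treated with test compound (e.g., 20 h in KARPAS422). Two million cells were lysed on ice in RIPA (pH 8, 1% SDS, 1 mM DTT) with benzonase for 20 min. Lysates were cleared at 14,000g for 10 min at 4 °C and quantified by Bradford. Immunoblots probed BCL6, BRD4, BCL2, p53, MYC, FOXO3 and p21, with GAPDH as loading control.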

[8] = Mouse tolerability and pharmacokinetic study; type: in vivo; settings: 10 mg kg^−1 i.p. once daily for 5 days, C57BL/6 mice
KARPAS422 cells [9] = assay: Cell viability; type: cell-based, human; settings: for fold less-effective cell killing than TCIP1: JQ1 and BI3812 added separately or together, 72 h
SUDHL5 cells = assay: Cell viability in SUDHL5 cells with or without serum starvation; type: cell-based, human
How it was run: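 SUDHL5 cells were arrested in G0/G1 by serum starvation, or left unstarved, before test compound addition. Viability was read with PrestoBlue resazurin reagent (1.5 h, fluorescence 560/590 nm). Signal was background-subtracted and normalized to DMSO-treated cells. n = 3 biological replicates, mean ± s.d.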

DLBCL cell lines = assay: Cell viability; type: cell-based, human; settings: titrated against constant TCIP1 that kills 50–95% of cells within 72 h
[10] = tested on: MYC, p21, FOXO3, BCL6, BRD4 protein levels; settings: BET/BRD4 inhibitor; cited from earlier work
[11] = 2 h, 10 nM, out of 51,678 consensus peaks

With `CNC(=O)COc1cc2cc(Nc3nc(N4CCC(C(=O)NCCCCCCCNC(=O)C[C@@H]5N=C(c6ccc(Cl)cc6)c6c(sc(C)c6C)-n6c(C)nnc65)CC4)ncc3Cl)cc(OC)c2n(C)c1=O` [TCIP1] the EC50 (BCL6 reporter) was 5 nM, the Kd (BRD4(BD1)) was 5080 nM and the cell-cycle effect (KARPAS422 cells [1]) was “induced both a G1/S and G2/M block in the cell cycle”. For the same compound, the H3K27ac peaks decreased [2, 11] was 70 peaks, the H3K27ac peaks increased [2, 11] was 126 peaks and the “increase of BRD4 binding over genomic BCL6-binding sites” value ([2]; ChIP-seq) was 50%. For the same compound, the “BRD4 levels increase at promoters of upregulated genes” value ([2]; ChIP-seq, 1 h of TCIP1 addition) was “approximately 150%”, the “number of genes induced at early timepoints” value ([3]; 10 nM, 1, 2 and 4 h, KARPAS422) was “approximately 140 genes” and the “number of genes with increased expression” value ([3]; 10 nM, 20 h, KARPAS422) was 1,654 genes. For the same compound, the “number of genes with reduced expression” value ([3]; 10 nM, 20 h, KARPAS422) was 1,347 genes, the “time to upregulation of the long isoform of BCL6 mRNA” value ([3]; RT-qPCR, 10 nM) was 1 to 2 h and the “time to detectable apoptosis” value (KARPAS422 cells [4]) was 4 to 8 h. The “response in cell viability” value (OCILY19 cells) was “little or no response compared with controls”, the “off-rate of ternary complex” value [5] was 26 ms^−1 and the EC50 [6] was about 210 nM. For the same compound, the “time to FOXO3 activation” value ([7]; 10 nM) was at most 2 h, the “effect on BRD4 protein levels” value ([7]; 20 h, KARPAS422) was “did not change substantially” and the “time to reduction of MYC protein levels” value ([7]; after addition of drug) was at most 2 h. For the same compound, the “concentration from which MYC levels are reduced” value ([7]; western blot, DLBCL cells) was “less than 1 nM”, the “concentration that activates FOXO3” value ([7]; western blot, DLBCL cells) was 0.5 nM and the “concentration inducing the BCL6L isoform” value ([7]; western blot, Fig. 4k) was at most 1 nM. The body weight change [8] was “no significant changes in mouse body weight”, the “histology (haematoxylin and eosin) of lung and spleen” value [8] was “did not reveal noticeable abnormalities” and the EC50 (KARPAS422 cells [9]; read-out: EC50 of cell viability, KARPAS422, 72 h after addition of drug) was 1.3 nM. For the same compound, the EC50 (SUDHL5 cells; read-out: EC50 of cell viability after G0/G1 arrest, SUDHL5, serum starvation) was 0.25 nM and the EC50 (SUDHL5 cells; read-out: EC50 of cell viability without arrest, SUDHL5, no serum starvation) was 3.2 nM.

For `CNC(=O)COc1cc2cc(Nc3nc(N4CCC(C(=O)N(C)C)CC4)ncc3Cl)cc(OC)c2n(C)c1=O` [BI3812], the “rescue of TCIP1-induced cell death by competitive titration” value (DLBCL cell lines) was “prevented death by TCIP1” and the “fold less-effective cell killing than TCIP1” value (KARPAS422 cells [9]) was 100–1,000 fold.

In the case of `Cc1sc2c(c1C)C(c1ccc(Cl)cc1)=N[C@@H](CC(=O)OC(C)(C)C)c1nnc(C)n1-2` [JQ1], the “rescue of TCIP1-induced cell death by competitive titration” value (DLBCL cell lines) is given as “prevented death by TCIP1”, the “drug level at which MYC expression is reduced” value [10] is given as 500 nM and the “fold less-effective cell killing than TCIP1” value (KARPAS422 cells [9]) is given as 100–1,000 fold.

Source: article PMC10749586 (Nature, 2023)
